Laboratory results as given in ChEMBL document CHEMBL4627249, “New modification strategy of matrine as Hsp90 inhibitors based on its specific L conformation for cancer treatment” (Bioorg Med Chem, 2020).

How the values were obtained:
[1] = molecular target: Heat shock protein HSP90 (Homo sapiens) (UniProt P07900+P08238)
[2] = test system: MDA-MB-231; assay: Antiproliferative activity against human MDA-MB-231 cells assessed as reduction in cell viability after 48 hrs by MTT assay; type: functional, cell-based; conditions: MDA-MB-231, 48 h
[3] = test system: HeLa; assay: Antiproliferative activity against human HeLa cells assessed as reduction in cell viability after 48 hrs by MTT assay; type: functional, cell-based
Method in brief: (§1)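 HepG2 or HeLa cells in DMEM with 10% FBS and 1% penicillin-streptomycin were preincubated 24 h (37 °C, 5% CO2). They were then exposed for 48 h to 1, 5, 10, 20, 50 and 100 µM, diluted in medium from DMSO stocks. MTT (5 mg/mL, 20 µL) was added for 4 h, formazan dissolved in DMSO, and A490 read. Each concentration was run in triplicate. IC50 is the mean from dose-response curves of at least three independent experiments; cisplatin was the positive control.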

[4] = test system: HepG2; assay: Antiproliferative activity against human HepG2 cells assessed as reduction in cell viability after 48 hrs by MTT assay; type: functional, cell-based; conditions: HepG2, 48 h
Method in brief: as §1

Compound: O=C1CCC[C@@H]2[C@H]3CCCN4CCC[C@@H](CN12)[C@@H]34 [MATRINE]
- ΔTm [1]: 0.04 °C
- IC50 [2]: 5370 µM
- IC50 [3]: 4330 µM
- IC50 [4]: 4510 µM

Compound: CC(C)c1ccc(/N=C2\CCC[C@@H]3[C@H]4CCCN5CCC[C@@H](CN23)[C@@H]45)cc1
- ΔTm [1]: -1.24 °C
- IC50 [2]: 77.5 µM
- IC50 [3]: 93.3 µM
- IC50 [4]: 96.6 µM

Compound: N#Cc1ccccc1/N=C1\CCC[C@@H]2[C@H]3CCCN4CCC[C@@H](CN12)[C@@H]34
- ΔTm [1]: -1.44 °C
- IC50 [2]: > 100 µM
- IC50 [3]: > 100 µM
- IC50 [4]: > 100 µM

Compound: Cc1c(/N=C2\CCC[C@@H]3[C@H]4CCCN5CCC[C@@H](CN23)[C@@H]45)cccc1[N+](=O)[O-]
- ΔTm [1]: -1.06 °C
- IC50 [2]: > 100 µM
- IC50 [3]: > 100 µM
- IC50 [4]: 86.1 µM

Compound: Nc1c2c(nc3ccc(Cl)cc13)N1C[C@@H]3CCCN4CCC[C@@H]([C@H]34)[C@H]1CC2
- ΔTm [1]: -6.58 °C
- IC50 [2]: 14.3 µM
- IC50 [3]: 8.9 µM
- IC50 [4]: 6.4 µM

Compound: Nc1c2c(nc3ccc(Br)cc13)N1C[C@@H]3CCCN4CCC[C@@H]([C@H]34)[C@H]1CC2
- ΔTm [1]: -7.58 °C
- IC50 [2]: 9.7 µM
- IC50 [3]: 6.9 µM
- IC50 [4]: 9.7 µM

Compound: Nc1c2c(nc3ccc([N+](=O)[O-])cc13)N1C[C@@H]3CCCN4CCC[C@@H]([C@H]34)[C@H]1CC2
- ΔTm [1]: -0.24 °C
- IC50 [2]: 24.4 µM
- IC50 [3]: 69.2 µM
- IC50 [4]: 35.1 µM

Compound: O=C1C[C@@H]2[C@H]3CCCN4CCC[C@@H](CN12)[C@@H]34
- ΔTm [1]: 0.44 °C
- IC50 [2]: > 100 µM
- IC50 [3]: > 100 µM
- IC50 [4]: > 100 µM

Compound: Cc1ccc2nc3c(c(N)c2c1)CC[C@@H]1[C@H]2CCCN4CCC[C@@H](CN31)[C@@H]24
- ΔTm [1]: -4.27 °C
- IC50 [2]: 16.9 µM
- IC50 [3]: 13.4 µM
- IC50 [4]: 9.2 µM
